Results taken from ChEMBL document CHEMBL4680287, “Ibrexafungerp: An orally active β-1,3-glucan synthesis inhibitor” (Bioorg Med Chem Lett, 2021).
Converted amounts (≈) assume the structure as drawn.

Legend:
[1] = Inhibition of beta-1,3-glucan synthase in Candida albicans MY1055 microsomal membrane assessed as inhibition of TCA-insoluble material formation using UDP-[3H]-glucose as substrate incubated for 2 hrs in presence of GTP by radioactivity-based assay; format: microsomes, Microsome
In short: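 GS IC50 measured using Candida albicans MY1055 microsomal membrane fragments as the enzyme source.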

[2] = tested on: Candida albicans; assay: Antifungal activity against Candida albicans MY1055 assessed as fungal growth inhibition measured after 24 hrs by liquid microdilution method; format: functional
In short: (§1)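 Broth microdilution per CLSI protocols in RPMI medium. Read-out is the MIC, the lowest concentration completely inhibiting fungal growth. Run without serum and with added serum.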

[3] = tested on: Aspergillus fumigatus; assay: Antifungal activity against Aspergillus fumigatus MF5668 assessed inhibition of fungal growth by measuring morphological changes measured after 24 hrs by microscopy; format: functional; settings: read-out: MEC
In short: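 Microdilution per CLSI protocols in RPMI medium. Read-out is the minimum effective concentration (MEC). Run without serum and with 50% human serum.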

[4] = tested on: Candida albicans; assay: Antifungal activity against Candida albicans MY1055 assessed as fungal growth inhibition measured after 24 hrs in presence of 50% mouse serum by liquid microdilution method; format: functional; in short: as §1
[5] = Dose normalized AUC in po dosed mouse; format: ADME, organism-based; settings: in vivo
[6] = tested on: Candida albicans; assay: Antifungal activity against Candida albicans MY1055 infected in DBA/2 mouse model of disseminated candidiasis assessed as reduction in fungal burden in kidney by measuring log change in colony forming units at 25 mg/kg, po bid for 7 days by TOKA; format: functional; settings: time 7 day
In short: (§2)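 Murine disseminated candidiasis model (TOKA) in mice challenged with C. albicans MY1055 at 2.44 x 10^4 CFU/mouse. Dosed PO, or IP where stated. Kidneys collected aseptically 7 days after challenge and CFUs/g counted. Change in log CFU/g is relative to sham-treated controls; significance by two-tailed t test. Clearance is the percentage of kidneys below the detection limit.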

[7] = tested on: Candida albicans; assay: Antifungal activity against Candida albicans MY1055 infected in DBA/2 mouse model of disseminated candidiasis assessed as reduction in fungal burden in kidney by measuring log change in colony forming units at 12.5 mg/kg, po bid for 7 days by TOKA; format: functional; settings: time 7 day; in short: as §2
[8] = tested on: Candida albicans; assay: Antifungal activity against Candida albicans MY1055 infected in DBA/2 mouse model of disseminated candidiasis assessed as reduction in fungal burden in kidney by measuring log change in colony forming units at 6.25 mg/kg, po bid for 7 days by TOKA; format: functional; settings: time 7 day; in short: as §2
[9] = Oral bioavailability in mouse; format: ADME, organism-based; settings: in vivo
In short: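 Oral bioavailability calculated as oral AUC normalized to the IV dose, divided by the IV AUC.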

SMILES | IC50 [1] [µg/mL] | MIC [2] [µg/mL] | minimal effective concentration [3] [µg/mL] | MIC [4] [µg/mL] | AUC/dose [5] [µM·kg·h/mg] | Activity [6] [deltalog10CFU] | Activity [7] [deltalog10CFU] | Activity [8] [deltalog10CFU] | bioavailability [9] [%]
CN[C@@](C)(CO[C@H]1[C@H](n2ncnc2-c2ccncc2)C[C@@]23COC[C@]1(C)[C@@H]2CC[C@H]1C3=CC[C@@]2(C)[C@H](C(=O)O)[C@@](C)([C@H](C)C(C)C)CC[C@]12C)C(C)(C)C | 0.002 | 0.03 (≈ 0.0403 µM) | 0.008 | 1 | 0.62 | -4.2 | -3.2 | -1.7 | 
CC(C)[C@@H](C)[C@@]1(C)CC[C@]2(C)[C@H]3CC[C@@H]4[C@@]5(COC[C@@]4(C)[C@@H](OC[C@](C)(N)C(C)C)[C@H](n4ncnc4-c4cccnn4)C5)C3=CC[C@@]2(C)[C@@H]1C(=O)O | 0.005 | < 0.03 | < 0.03 | 2 |  |  |  |  | 
COc1cccc(-c2ncnn2[C@@H]2C[C@@]34COC[C@](C)([C@@H]3CC[C@H]3C4=CC[C@@]4(C)[C@H](C(=O)O)[C@@](C)([C@H](C)C(C)C)CC[C@]34C)[C@H]2OC[C@](C)(N)C(C)C)c1 | 0.011 | 0.25 (≈ 0.336 µM) | < 0.03 | 32 |  |  |  |  | 
CC(C)[C@@H](C)[C@@]1(C)CC[C@]2(C)[C@H]3CC[C@@H]4[C@@]5(COC[C@@]4(C)[C@@H](OC[C@](C)(N)c4ccccc4)[C@H](n4ncnc4-c4ccncc4)C5)C3=CC[C@@]2(C)[C@@H]1C(=O)O | 0.006 | 0.25 (≈ 0.333 µM) | 0.125 | 4 |  | -2.6 | -1.5 | -0.5 | 
CC(C)[C@@H](C)[C@@]1(C)CC[C@]2(C)[C@H]3CC[C@@H]4[C@@]5(COC[C@@]4(C)[C@@H](OC[C@](C)(N)C(C)C)[C@H](n4cncn4)C5)C3=CC[C@@]2(C)[C@@H]1C(=O)O | 0.007 | 0.25 (≈ 0.391 µM) | < 0.03 | 4 |  |  |  |  | 
CC(C)[C@@H](C)[C@@]1(C)CC[C@]2(C)[C@H]3CC[C@@H]4[C@@]5(COC[C@@]4(C)[C@@H](OC[C@](C)(N)C(C)C)[C@H](n4ncnc4C4CC4)C5)C3=CC[C@@]2(C)[C@@H]1C(=O)O | 0.006 | 0.125 (≈ 0.184 µM) | 0.008 | 16 |  |  |  |  | 
CC(C)[C@@H](C)[C@@]1(C)CC[C@]2(C)[C@H]3CC[C@@H]4[C@@]5(COC[C@@]4(C)[C@@H](OC[C@H](N)C(C)(C)C)[C@H](n4ncnc4-c4ccncc4)C5)C3=CC[C@@]2(C)[C@@H]1C(=O)O | 0.007 | 0.25 (≈ 0.349 µM) | < 0.03 | 2 |  | -2.6 | -2.4 | -1 | 
CC(C)[C@@H](C)[C@@]1(C)CC[C@]2(C)[C@H]3CC[C@@H]4[C@@]5(COC[C@@]4(C)[C@@H](OC[C@](C)(N)C(C)C)[C@H](n4ncnc4-c4ccc(F)cc4)C5)C3=CC[C@@]2(C)[C@@H]1C(=O)O | 0.011 | 0.25 (≈ 0.341 µM) | < 0.03 | 8 |  |  |  |  | 
CC(C)[C@@H](C)[C@@]1(C)CC[C@]2(C)[C@H]3CC[C@@H]4[C@@]5(COC[C@@]4(C)[C@@H](OC[C@](C)(N)C(C)C)[C@H](n4ncnc4-c4cccc(F)c4)C5)C3=CC[C@@]2(C)[C@@H]1C(=O)O | 0.011 | 0.25 (≈ 0.341 µM) | < 0.03 | 8 |  |  |  |  | 
CC(C)[C@@H](C)[C@@]1(C)CC[C@]2(C)[C@H]3CC[C@@H]4[C@@]5(COC[C@@]4(C)[C@@H](OC[C@](C)(N)C(C)C)[C@H](n4ncnc4-c4ncccn4)C5)C3=CC[C@@]2(C)[C@@H]1C(=O)O | 0.004 | 0.25 (≈ 0.349 µM) | < 0.03 | 8 |  |  |  |  | 
COc1cc(-c2ncnn2[C@@H]2C[C@@]34COC[C@](C)([C@@H]3CC[C@H]3C4=CC[C@@]4(C)[C@H](C(=O)O)[C@@](C)([C@H](C)C(C)C)CC[C@]34C)[C@H]2OC[C@](C)(N)C(C)C)ccn1 | 0.008 | 0.25 (≈ 0.335 µM) | < 0.03 | 4 |  |  |  |  | 
CCC(N)(CC)CO[C@H]1[C@H](n2ncnc2-c2ccncc2)C[C@@]23COC[C@]1(C)[C@@H]2CC[C@H]1C3=CC[C@@]2(C)[C@H](C(=O)O)[C@@](C)([C@H](C)C(C)C)CC[C@]12C | 0.001 | 0.06 (≈ 0.0838 µM) | < 0.03 | 1 |  | -3.3 | -2.3 | -1.3 | 
CC(C)[C@@H](C)[C@@]1(C)CC[C@]2(C)[C@H]3CC[C@@H]4[C@@]5(COC[C@@]4(C)[C@@H](OC[C@](C)(N)C(C)C)[C@H](n4ncnc4-c4cnccn4)C5)C3=CC[C@@]2(C)[C@@H]1C(=O)O | 0.004 | 0.5 (≈ 0.697 µM) | < 0.03 | 4 |  |  |  |  | 
COc1ccc(-c2ncnn2[C@@H]2C[C@@]34COC[C@](C)([C@@H]3CC[C@H]3C4=CC[C@@]4(C)[C@H](C(=O)O)[C@@](C)([C@H](C)C(C)C)CC[C@]34C)[C@H]2OC[C@](C)(N)C(C)C)cc1 | 0.015 | 0.5 (≈ 0.671 µM) | < 0.03 | 8 |  |  |  |  | 
CCc1ncnn1[C@@H]1C[C@@]23COC[C@](C)([C@@H]2CC[C@H]2C3=CC[C@@]3(C)[C@H](C(=O)O)[C@@](C)([C@H](C)C(C)C)CC[C@]23C)[C@H]1OC[C@](C)(N)C(C)C | 0.01 | 0.25 (≈ 0.375 µM) | < 0.03 | 8 |  |  |  |  | 
CN[C@@](C)(CO[C@H]1[C@H](n2ncnc2-c2ccccn2)C[C@@]23COC[C@]1(C)[C@@H]2CC[C@H]1C3=CC[C@@]2(C)[C@H](C(=O)O)[C@@](C)([C@H](C)C(C)C)CC[C@]12C)C(C)C | 0.003 | 0.25 (≈ 0.342 µM) | < 0.03 | 16 |  |  |  |  | 
CCCc1ncnn1[C@@H]1C[C@@]23COC[C@](C)([C@@H]2CC[C@H]2C3=CC[C@@]3(C)[C@H](C(=O)O)[C@@](C)([C@H](C)C(C)C)CC[C@]23C)[C@H]1OC[C@](C)(N)C(C)C | 0.003 | 8 (≈ 11.7 µM) | < 0.03 | 16 |  |  |  |  | 
CC(C)[C@@H](C)[C@@]1(C)CC[C@]2(C)[C@H]3CC[C@@H]4[C@@]5(COC[C@@]4(C)[C@@H](OC[C@](C)(N)C(C)C)[C@H](n4ncnc4-c4ccncn4)C5)C3=CC[C@@]2(C)[C@@H]1C(=O)O | 0.005 | < 0.03 | < 0.03 | 4 | 2.38 |  |  |  | 43
CC(C)[C@@H](C)[C@@]1(C)CC[C@]2(C)[C@H]3CC[C@@H]4[C@@]5(COC[C@@]4(C)[C@@H](OC[C@](C)(N)C(C)C)[C@H](n4ncnc4-c4ccccc4F)C5)C3=CC[C@@]2(C)[C@@H]1C(=O)O |  | 0.5 (≈ 0.682 µM) | < 0.03 | 8 |  |  |  |  | 
Cc1ncnn1[C@@H]1C[C@@]23COC[C@](C)([C@@H]2CC[C@H]2C3=CC[C@@]3(C)[C@H](C(=O)O)[C@@](C)([C@H](C)C(C)C)CC[C@]23C)[C@H]1OC[C@](C)(N)C(C)C | 0.005 | 0.25 (≈ 0.383 µM) | 0.03 | 4 |  |  |  |  | 
